An excerpt weighted towards active compounds, which were near 2.3% of everything screened.
CSN inh: CSN deneddylation inhibition; Q92905; Purified CSN, SCF-Nedd8-OG deneddylation, fluorescence polarization; inhibition, % at 12.5 µM; 360,000 compounds, 0.38% hits; AID 651999;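 active means pattern-corrected inhibition above about 35%, with an unprinted fluorescence ratio check between 0.5 and 1.5, limit read from the data, passing the limit was not always enough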;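 further: 0% = enzyme with substrate and 100% = substrate without enzyme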
Target sequence (Q92905 whole entry, looked up, one chain of several): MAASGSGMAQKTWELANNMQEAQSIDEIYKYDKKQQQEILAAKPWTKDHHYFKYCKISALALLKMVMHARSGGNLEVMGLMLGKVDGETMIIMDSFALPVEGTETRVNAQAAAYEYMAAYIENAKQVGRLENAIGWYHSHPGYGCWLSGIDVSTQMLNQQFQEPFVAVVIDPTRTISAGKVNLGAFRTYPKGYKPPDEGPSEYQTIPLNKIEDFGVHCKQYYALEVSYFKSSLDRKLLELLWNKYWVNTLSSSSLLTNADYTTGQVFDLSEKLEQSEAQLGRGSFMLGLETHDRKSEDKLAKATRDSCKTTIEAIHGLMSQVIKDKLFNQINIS
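Assay system: purified human Csn5 enzyme expressed in HEK293T cells; measure: % inhibition; also added: SCFSkp2-Nedd8OG substrate at 10 nM final; technique: fluorescence polarization; times: reaction 90 min, room temperature; medium: Tris buffer pH 7.5, NaCl, DTT, Tween-20, trehalose, ovalbumin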
Myeloid diff 2: myeloid differentiation induction. ER-HoxA9 myeloid progenitors, lysozyme-GFP differentiation, flow cytometry. calls only at 10 µM. 360,000 compounds, 1% hits;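 active means normalized GFP-positive differentiation at or above the plate's own cutoff, the solvent-only control mean plus 3 SD; inconclusive means no clear call, values can overlap the other calls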;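 further: cells exposed to compound for four days before flow analysis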
Rpn11 inh: blocks the human proteasome subunit Rpn11 | inhibition, % at 20 µM | AID 588493 | human 26S proteasome, Ub4-pepOG fluorescence polarization; 20S core pre-blocked with epoxomicin | 360,000 compounds, 0.59% hits;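 active means inhibition at 20 µM, scaled to each plate's controls, above about 33%, limit read from the data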
Target sequence (O00487 whole entry, looked up): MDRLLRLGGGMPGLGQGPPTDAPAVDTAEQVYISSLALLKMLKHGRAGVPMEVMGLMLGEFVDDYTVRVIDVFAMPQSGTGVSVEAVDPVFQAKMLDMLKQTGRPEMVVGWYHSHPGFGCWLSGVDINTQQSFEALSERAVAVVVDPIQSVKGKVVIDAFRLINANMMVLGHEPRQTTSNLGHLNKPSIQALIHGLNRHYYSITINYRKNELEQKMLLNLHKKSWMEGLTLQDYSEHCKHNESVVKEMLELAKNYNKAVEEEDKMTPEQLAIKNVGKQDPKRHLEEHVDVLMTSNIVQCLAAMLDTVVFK
HNF4A DNA FP: change in binding of human HNF4 alpha to DNA. P41235. HNF4a-FITC DNA binding, fluorescence polarization, 1 h. activity change, % at 10 µM. 360,000 compounds, 0.3% hits; in the data active means activity change above about 30%, passing the limit was not always enough
TPT1 inh: C. albicans TPT1 enzyme inhibition; 300,000 compounds, 0.81% hits; inhibition, % at 5 µM; recombinant caTPT1, FP RNA substrate dephosphorylation;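 active means inhibition above the mean of all tested compounds plus 3 SD, set per screening campaign, cut at about 24% in these data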;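 further: plate controls were DMSO alone for no effect and ferristatin control at 100 nM for full effect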
caTPT1 confirm: TPT1 (C. albicans) inhibition, confirmation; shares compounds with TPT1 inh; recombinant caTPT1, fluorescence polarization, RNase T1 coupled; inhibition, % at 5 µM; 2,400 compounds, 74% hits;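 active means inhibition above the primary screen limit, the mean inhibition of all tested compounds plus 3 SD, cut at about 25% in these data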
RNase T1 inh: RNase T1 inhibition in TPT1 counter-screen; shares compounds with TPT1 inh; RNase T1 cleavage, fluorescence polarization, 1536-well; inhibition, % at 5 µM; 2,400 compounds, 83% hits; AID 2153;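 active means inhibition above the solvent-only control well mean plus 3 SD, limit set per screening run, cut at about 23% in these data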;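 further: plate controls were DMSO wells with enzyme for no effect and wells without RNase T1 for full effect; inhibitors block cleavage so intact labeled substrate keeps polarization high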
Rpn11 confirm: Rpn11 inhibition confirmation, single concentration. shares compounds with Rpn11 inh. purified human 26S proteasome, Ub4-pepOG fluorescence polarization; proteasome pretreated with epoxomicin. inhibition, % at 20 µM. 1,900 compounds, 29% hits. AID 602318
MMP-2 counter-1: counter-screen for RPN11 inhibitors: inhibition of human MMP-2. shares compounds with Rpn11 inh. inhibition, % at 20 µM. recombinant MMP-2, FRET peptide cleavage fluorescence. 1,900 compounds, 4% hits. AID 602330;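 further: human MMP-2 activated beforehand with APMA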
Thrombin inh: thrombin (bovine) inhibition counter-screen | shares compounds with Rpn11 inh | bovine thrombin cleavage of Ub4-pepOG, fluorescence polarization | inhibition, % at 20 µM | 1,900 compounds, 13% hits | AID 602333;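 active means mean inhibition at least 40% at 20 µM, or signal 3 deviations below plate average, so some actives read negative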;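 further: plate controls were thrombin with DMSO for no effect and buffer wells lacking thrombin for full effect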
Myeloid diff: myeloid differentiation induction. shares compounds with Myeloid diff 2. ER-HoxA9 myeloid progenitors, GFP/Mac1 double-positive flow. calls only. 2,300 compounds, 2% hits. AID 651706;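 active means share of green or green-and-red cells above 9 and 9% in run 1 or 4 and 3% in run 2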
GFP autofluor: counter-screen for myeloid differentiation promoters: compound fluorescence | shares compounds with Myeloid diff 2 | ER-HoxA9 myeloid progenitors, no estrogen, GFP autofluorescence flow cytometry; vehicle wells 0%, positive control 100% | fluorescence response, % (test concentration not listed) | 2,300 compounds, 7.4% hits | AID 651707;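 active means over 5% cells positive for green fluorescent reporter, or over 2% positive for both it and APC stain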;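 further: range taken on the double positive population between DMSO and positive control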
CSN deneddyl val: Csn5 (human) deneddylation inhibition, single-concentration validation. Csn5 deneddylation of SCF-Nedd8OG, fluorescence polarization, 90 min. AID 720654. 540 compounds, 62% hits. inhibition, % at 16.6 µM. shares compounds with CSN inh; in the data active means inhibition above about 50%;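 further: 0% = DMSO with enzyme and 100% = no enzyme wells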
MMP-2 counter-2: counter-screen for CSN deneddylation inhibitors: human MMP-2 inhibition; shares compounds with CSN inh; inhibition, % at 16.6 µM; recombinant MMP-2, FRET substrate fluorescence, 60 min; 540 compounds, 33% hits;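 active means corrected plate-normalized z-score of 5 or more, or -5 or less, or inhibition of 15% or more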;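 further: plate controls were DMSO wells with enzyme for no effect and buffer wells lacking MMP-2 for full effect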
Thrombin cntr: counter-screen for CSN deneddylation inhibitors: bovine thrombin inhibition. shares compounds with CSN inh. bovine thrombin cleavage of Ub4-pepOG, fluorescence polarization. inhibition, % at 16.6 µM. 540 compounds, 49% hits. AID 720656;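 active means inhibition at or above a set limit, with a fluorescence interference ratio between 0.5 and a set maximum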
An asterisk follows results filed as active; i = inactive; u = inconclusive; x = not tested or not shown; + = active, no number. Unless noted, no stated cut-off is given here; in the data, active means inhibition above about 40%; inactive means the rest.

SMILES	CSN inh	Myeloid diff 2	Rpn11 inh	HNF4A DNA FP	TPT1 inh	caTPT1 confirm	RNase T1 inh	CSN deneddyl val	MMP-2 counter-2	Thrombin cntr	others
S=C(NCCN1CCOCC1)Nc1ccccc1Cl	-1	i	10	2	-1	x	x	x	x	x
N#Cc1c(N2CCN(C(=O)c3ccccc3)CC2)nc(-c2ccccc2)c2c1CCCC2	-3	i	10	-2	-2	x	x	x	x	x
O=C(CNc1cccc2ccccc12)N/N=C/c1ccc([N+](=O)[O-])o1	3	i	-1	4	-1	x	x	x	x	x
Cc1nnc(NC(=O)c2cc(-c3ccco3)nc3ccccc23)s1	41	i	-4	-21	7	x	x	x	x	x
C=CCc1c(C)nc(-c2ccccc2)nc1Nc1ccccc1O	26	+	55*	9	25*	40*	52*	x	x	x	Rpn11 confirm=29;MMP-2 counter-1=6;Thrombin inh=9;Myeloid diff=i;GFP autofluor=63*
COCCNc1nc(NCc2ccc(NC(C)=O)cc2)c2sc(-c3ccccc3)cc2n1	-6	u	0	5	x	x	x	x	x	x
C/C(=N\N=C1\NC(=O)C(CC(=O)Nc2ccccc2F)S1)C1CCCCC1 (stereo not drawn)	10	i	2	-1	1	x	x	x	x	x
Cc1ccc2nc(/C(C#N)=C/c3ccc(O)c(O)c3)[nH]c2c1	59*	+	x	19	56*	77*	84*	50*	-1	62*
COc1cccc(CNc2nc3cc(-c4ccsc4)sc3c(=O)n2C)c1OC	-3	i	9	3	x	x	x	x	x	x
Cc1c(C#N)c(O)[nH]c(=O)c1N=Nc1ccc(Br)cc1C(=O)O	56*	i	x	86*	29*	43*	65*	21	2	53*
Cc1nc(-n2[nH]c3c(c2=O)CCCC3)[nH]c(=O)c1Cc1ccccc1	52*	i	x	44*	122*	65*	77*	80*	-4	49*	Myeloid diff=i;GFP autofluor=0
COc1cc(/C=C2/CC/C(=C/c3ccc(O)c(OC)c3)C2=O)ccc1O	47*	+	x	48*	113*	117*	119*	62*	-17	72*
COC1=C/C(=C/c2c(N)n3cc(C)sc3nc2=O)C=CC1=O	78*	i	x	66*	81*	127*	128*	66*	-8	62*
COc1cc(/C=C(\C#N)C(=O)c2ccc(O)c(O)c2)cc(I)c1O	+	+	x	110	129*	180*	161*	19	-106*	57
O=C1S/C(=C/c2ccc(N3CCOCC3)o2)C(=O)N1Cc1ccc(F)cc1	132	i	x	187	136*	163*	162*	x	x	x	Myeloid diff=i;GFP autofluor=31*
O=C1c2cccc3c(N4CCCCC4)ccc(c23)C(=O)N1c1cccc(O)c1	10	+	x	46	75*	52*	61*	x	x	x	Myeloid diff=i;GFP autofluor=0
CCOC(=O)SC1=N/C(=C\c2ccc(N(C)C)cc2)C(=O)S1	43*	i	x	79*	82*	101*	102*	80*	-7	46*	Myeloid diff=i;GFP autofluor=1
CCOc1ccc(N(C)c2ccc(/C=C3/SC(=S)NC3=O)cc2)cc1	87*	i	x	108	115*	128*	127*	28	24*	66*
COc1ccc(O)c(C(=O)c2cnn(-c3ccccc3)c2)c1	3	i	4	2	0	x	x	x	x	x
COCCNC(=O)C1(C)CCN(C(=O)c2ccc(SC(F)(F)F)cc2)C1 (stereo not drawn)	-4	i	-5	0	x	x	x	x	x	x
CCN1/C(=C/C=C/c2sc3ccccc3[n+]2CC)Sc2ccccc21	105	i	x	94	-79	x	x	x	x	x
O=[N+]([O-])c1ccc(O)c(N=Cc2sc3ccccc3c2O)c1	44*	i	109*	34	42*	38*	53*	102*	8	51*	Rpn11 confirm=42*;MMP-2 counter-1=26;Thrombin inh=-3
CN(C)c1ccc(/C=C/C(=O)c2cccnc2)cc1	49*	i	x	3	93*	100*	100*	52*	-43*	45*
CCCNC(=O)c1ccc(N2CCC3(CC2)CC(c2ccccc2)=NO3)c(NC(=O)c2ccc(Br)cc2)c1	0	i	-15	-1	0	x	x	x	x	x
CC1(C(=O)NCc2cccc3ccccc23)CCN1Cc1ccc(OC(F)(F)F)cc1 (stereo not drawn)	-2	i	2	4	x	x	x	x	x	x
O=S(=O)(Nc1cc2nc3ccccc3nc2n1Cc1ccccc1)c1ccc(Cl)cc1	70*	+	-2	-6	44*	39*	51*	77*	-7	3
COc1cc(OC)c2c(-c3ccccc3)cc(=O)oc2c1C(CCN1CCCC(C)C1)c1ccc2c(c1)OCO2 (stereo not drawn)	5	i	4	2	-1	x	x	x	x	x	Myeloid diff=i;GFP autofluor=0
Cc1cc(C)nc(NS(=O)(=O)c2ccc(NC(=O)CCC(=O)O)cc2)n1	1	i	-4	2	-5	x	x	x	x	x
CCCN(CCC)CC(O)Cn1cc(/C=C/C(=O)c2cccs2)c2ccccc21 (stereo not drawn)	42*	+	x	19	61*	64*	72*	71*	-2	35*

Screens deposited in PubChem by several laboratories.
